Measurements taken from ChEMBL document CHEMBL1148007, “Synthesis of new S-derivatives of clubbed triazolyl thiazole as anti-Mycobacterium tuberculosis agents” (Bioorg Med Chem, 2007).

Assays:
Pseudomonas aeruginosa = test: Antibacterial activity against Pseudomonas aeruginosa at 50 to 100 uM after 24 hrs by well diffusion method; assay type: functional
How it was run: (§1)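 Nutrient agar plates with 10 mm wells cut by cork borer; 24-h subcultured bacteria swabbed on. Compounds dissolved in chloroform, 50 to 100 μM added to wells, gentamycin as standard. Incubated 24 h at 24–28 °C; inhibition zone diameter measured and converted to percent inhibition.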

Salmonella typhi = test: Antibacterial activity against Salmonella typhi at 50 to 100 uM after 24 hrs by well diffusion method; assay type: functional, Salmonella enterica subsp. enterica serovar Typhi; set-up: unit not given here; how it was run: as §1
Staphylococcus aureus = test: Antibacterial activity against Staphylococcus aureus at 50 to 100 uM after 24 hrs by well diffusion method; assay type: functional; how it was run: as §1
[1] = Cytotoxicity against Vero-C1008 cells at 6.25 to 50 ug/mL by neutral red uptake assay; assay type: cell-based; conditions: chlorocebus sabaeus
How it was run: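 Vero-C-1008 cells exposed to 6.25 to 50 μg/mL compound; viability read by neutral red uptake.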

[2] = tested on: Mycobacterium tuberculosis; test: Antitubercular activity against Mycobacterium tuberculosis H37Rv at 6.25 ug/mL by MABA assay; assay type: functional; conditions: read-out: GI
How it was run: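 Primary screen against M. tuberculosis H37Rv (ATCC 27294) in BACTEC 12B medium by broth microdilution Microplate Alamar Blue Assay; fluorescent compounds run instead in BACTEC 460 radiometric system. Compounds above 95% inhibition counted active.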

Escherichia coli = test: Antibacterial activity against Escherichia coli at 50 to 100 uM after 24 hrs by well diffusion method; assay type: functional; how it was run: as §1
[3] = tested on: Mycobacterium tuberculosis; test: Antitubercular activity against Mycobacterium tuberculosis H37Rv by MABA assay; assay type: functional
How it was run: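 Actives re-tested at lower concentrations against H37Rv (ATCC 27294) in BACTEC 12B medium by Microplate Alamar Blue Assay. MIC taken as lowest concentration giving […] fluorescence reduction versus controls; rifampin reference.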

| SMILES | inhibition zone (Pseudomonas aeruginosa) | Inhibition (Salmonella typhi) | inhibition zone (Staphylococcus aureus) | Activity [1] | inhibition of growth at 6.25 µg/mL [2] | inhibition zone (Escherichia coli) | MIC [3] |
| --- | --- | --- | --- | --- | --- | --- | --- |
| CC(=O)Nc1nc(Cc2nnc(SCC(=O)NN)n2NC(=O)c2ccc(Cl)cc2)cs1 | 16 mm | 14 | 16 mm | Non-toxic | 96% | 12 mm | 6.25 µM |
| NNC(=O)CSc1nnc(Cc2csc(NC(=O)CCl)n2)n1NC(=O)c1cccc([N+](=O)[O-])c1 | 20 mm | 18 | 29 mm | Non-toxic | 96% | 19 mm | 6.25 µM |
| O=C(Nc1nc(Cc2nnc(S)n2NC(=O)c2ccc(Cl)cc2)cs1)c1ccccc1 | 10 mm | 18 | 16 mm | Non-toxic | 96% | 10 mm | 6.25 µM |
| N#CCSc1nnc(Cc2csc(NCCC(=O)O)n2)n1NC(=O)c1cccc([N+](=O)[O-])c1 | 23 mm | 24 | 25 mm | Non-toxic | 96% | 24 mm | < 6.25 µg/mL |
| CC(=O)Nc1nc(Cc2nnc(S)n2NC(=O)c2ccc(Cl)cc2)cs1 | 16 mm | 16 | 16 mm | Non-toxic | 96% | 20 mm | 6.25 µM |
| N#CCSc1nnc(Cc2csc(NC(=O)CCl)n2)n1NC(=O)c1cccc([N+](=O)[O-])c1 | 24 mm | 24 | 24 mm | Non-toxic | 100% | 19 mm | < 6.25 µg/mL |
| O=C(CSc1nnc(Cc2csc(NC(=O)c3ccccc3)n2)n1NC(=O)c1ccc(Cl)cc1)N/N=C/c1ccccc1 | 24 mm | 21 | 21 mm | Non-toxic | 96% | 23 mm | 3.13 µM |
| O=C(Nc1nc(Cc2nnc(S)n2NC(=O)c2cccc([N+](=O)[O-])c2)cs1)c1ccccc1 | 24 mm | 12 | 11 mm | Non-toxic | 96% | 16 mm | 6.25 µM |
| O=C(O)CCNc1nc(Cc2nnc(S)n2NC(=O)c2ccc(Cl)cc2)cs1 | 17 mm | 22 | 11 mm | Non-toxic | 96% | 15 mm | 6.25 µM |
| CC(=O)Nc1nc(Cc2nnc(S)n2N)cs1 | 27 mm | 24 | 28 mm | Non-toxic | 96% | 22 mm | < 6.25 µg/mL |
| CC(=O)Nc1nc(Cc2nnc(S)n2NC(=O)c2cccc([N+](=O)[O-])c2)cs1 | 16 mm | 12 | 16 mm | Non-toxic | 100% | 12 mm | 6.25 µM |
| O=C(O)CCNc1nc(Cc2nnc(SCC(=O)N/N=C/c3ccccc3)n2NC(=O)c2cccc([N+](=O)[O-])c2)cs1 | 32 mm | 27 | 30 mm | Non-toxic | 96% | 26 mm | 1.56 µM |
| CC(=O)Nc1nc(Cc2nnc(SCC(=O)N/N=C/c3ccccc3)n2NC(=O)c2ccc(Cl)cc2)cs1 | 20 mm | 20 | 25 mm | Non-toxic | 96% | 20 mm | 3.13 µM |
| O=C(CSc1nnc(Cc2csc(NC(=O)CCl)n2)n1NC(=O)c1ccc(Cl)cc1)N/N=C/c1ccccc1 | 19 mm | 17 | 24 mm | Non-toxic | 96% | 19 mm | 3.13 µM |
| N#CCSc1nnc(Cc2csc(NC(=O)c3ccccc3)n2)n1NC(=O)c1ccc(Cl)cc1 | 27 mm | 19 | 31 mm | Non-toxic | 96% | 27 mm | 3.13 µM |
| O=C(O)CCNc1nc(Cc2nnc(SCC(=O)N/N=C/c3ccccc3)n2NC(=O)c2ccc(Cl)cc2)cs1 | 27 mm | 22 | 22 mm | Non-toxic | 96% | 18 mm | 3.13 µM |
| O=C(O)CCNc1nc(Cc2nnc(S)n2NC(=O)c2cccc([N+](=O)[O-])c2)cs1 | 25 mm | 19 | 28 mm | Non-toxic | 96% | 18 mm | 6.25 µM |
| O=C(CCl)Nc1nc(Cc2nnc(S)n2NC(=O)c2ccc(Cl)cc2)cs1 | 20 mm | 14 | 20 mm | Non-toxic | 96% | 18 mm | 6.25 µM |
| O=C(CSc1nnc(Cc2csc(NC(=O)CCl)n2)n1NC(=O)c1cccc([N+](=O)[O-])c1)N/N=C/c1ccccc1 | 30 mm | 25 | 31 mm | Non-toxic | 100% | 26 mm | 1.56 µM |
| N#CCSc1nnc(Cc2csc(NCCC(=O)O)n2)n1NC(=O)c1ccc(Cl)cc1 | 29 mm | 25 | 30 mm | Non-toxic | 100% | 21 mm | 3.13 µM |
